Screening data (PubChem BioAssay)
A selection: hits, their analogues and other compounds. The true share with any hit is near 5.9%.
Cav32 inh = inhibitors of human Cav3.2 T-type calcium channel | Cav3.2-expressing cells, Fluo-4 calcium fluorescence FDSS; stronger effect = lower value | 4% of 100,000 active | B-score at 10 µM | AID 449739;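 active = single-dose well whose peak fluorescence ratio is a statistical outlier from its plate by either plate-standardised score or position-corrected B-score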
DAT uptake mod = changed human dopamine transporter uptake under cocaine IC80; B-score at 10 µM; LLC-PK1 hDAT cells, [14C]-dopamine uptake with cocaine IC80; actives deviate in either direction; AID 449768; Q01959; 1.3% of 110,000 active;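 active = Z score or B-score, a plate-position-corrected score, falls beyond the plate's 99.7% confidence bounds, in either direction; inactive = both scores lie inside the 99.7% bounds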;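 also: scored against the spread of the other compound wells on the same plate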
Target sequence (Q01959 whole entry, looked up): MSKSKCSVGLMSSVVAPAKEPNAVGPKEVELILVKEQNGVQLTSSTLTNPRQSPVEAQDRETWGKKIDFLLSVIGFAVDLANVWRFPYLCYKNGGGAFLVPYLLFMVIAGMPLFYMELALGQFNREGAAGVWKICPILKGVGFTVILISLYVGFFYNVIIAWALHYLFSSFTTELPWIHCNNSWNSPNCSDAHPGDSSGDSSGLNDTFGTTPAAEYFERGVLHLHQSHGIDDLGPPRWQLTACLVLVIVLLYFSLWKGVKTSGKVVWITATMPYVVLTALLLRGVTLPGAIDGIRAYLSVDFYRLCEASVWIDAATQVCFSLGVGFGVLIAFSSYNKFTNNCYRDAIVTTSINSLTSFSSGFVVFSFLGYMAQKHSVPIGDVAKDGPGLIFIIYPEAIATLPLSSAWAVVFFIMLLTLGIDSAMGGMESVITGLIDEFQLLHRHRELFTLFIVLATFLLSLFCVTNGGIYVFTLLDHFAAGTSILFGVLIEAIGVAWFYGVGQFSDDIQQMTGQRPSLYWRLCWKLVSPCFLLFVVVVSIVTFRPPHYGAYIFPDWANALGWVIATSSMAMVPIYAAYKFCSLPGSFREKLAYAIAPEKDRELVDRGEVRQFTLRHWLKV
Phagocyt inh = blocks phagocytosis by macrophages; 0.07% of 110,000 active; inhibition, % at 5 µM; J774A.1 macrophage IgG-bead phagocytosis, imaging;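 active = inhibition above the mean of the plate negative controls plus 5 SD, cut at about 13% in these data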;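 also: phagocytic index as fraction of beads internalized from green versus red external bead signal; plate controls were DMSO negative control for no effect and cytochalasin-D positive control for full effect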
Pyk2 oligo antag = antagonists of human Pyk2 oligomerization. Q14289. Q293 cells, Pyk2 FERM NanoBiT luminescence; stronger effect = lower value. z-score (the deposit names both 25 µM and 10 µM). 0.83% of 99,000 active;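 active = Z-score of -3 or lower, scaled per plate to the spread of control and sample wells; inactive = z-score above -3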;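 also: negative z-score means lost luminescence so less FERM oligomerization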
HIV Rev-RRE inh = disrupts HIV-1 Rev binding to RRE RNA | P05866 | Rev peptide-RRE RNA binding, FRET | inhibition, % at 8 µM | 0.79% of 97,000 active | AID 704;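 active = inhibition above the screen-wide mean plus 3 SD, cut at about 35% in these data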;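 also: 0% = median DMSO wells and 100% = median Neomycin B control wells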
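Test system – labelled RRE RNA duplex and labelled Rev peptide · Reagent – labelled Rev peptide · Doses – one concentration, 8 µM nominal · Incubation – 5 + 15 min at 25 °C · Signal – FRET fluorescence readout · Read-out basis – % inhibition of FRET ratio versus controls · Control set – DMSO wells as 0% and neomycin B wells as 100% inhibition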
Measles CPE = protection of cells from measles virus. Measles virus-infected cells, CPE protection, absorbance. protection (pct of control), % at 4 µM. 1.5% of 140,000 active; in the data active = protection mostly above about 24%, no sharp cut-off; inactive = mostly below about 26%
Starred values were filed as active, the others as inactive; [ ] = remark or other dose.

Results for O=S(=O)(Nc1ccc(Cc2ccncc2)cc1)c1cccs1 ?
Cav32 inh: -0.008; DAT uptake mod: 0.39; Phagocyt inh: 5; Pyk2 oligo antag: -0.48; HIV Rev-RRE inh: 3; Measles CPE: 46*

How did Cc1cc(CCCCCCCCc2cc(C)cc(=O)o2)oc(=O)c1 do in these assays?
Phagocyt inh: -11; Measles CPE: 7

What do the screens show for `COc1ccc(-c2ccc(C3C(C#N)=C(N)Oc4n[nH]c(C)c43)o2)cc1` (stereo not given)?
Cav32 inh: 0.26; DAT uptake mod: -0.39; Pyk2 oligo antag: 0.09; HIV Rev-RRE inh: 52*; Measles CPE: 9

How did Cc1ccc(C2CC(C(F)F)n3ncc(C(=O)Nc4c(C)nn(Cc5c(F)cccc5Cl)c4C)c3N2)cc1 (stereo not given) do in these assays?
Cav32 inh: -3; DAT uptake mod: 1.3; Pyk2 oligo antag: -0.22; HIV Rev-RRE inh: -3; Measles CPE: 3

What do the screens show for `CC(=O)N1CCc2cc(S(=O)(=O)NCCCN3CCN(Cc4ccccc4)CC3)ccc21`?
Phagocyt inh: -1; Pyk2 oligo antag: 2.6; HIV Rev-RRE inh: 5; Measles CPE: 17

How did CCc1ccc(C2CC(=O)NC(SCC(=O)OC(C)C)=C2C#N)cc1 (stereo not given) do in these assays?
Cav32 inh: -8.4*; DAT uptake mod: -0.025; Phagocyt inh: 0; HIV Rev-RRE inh: 10; Measles CPE: 6

How did CC(=O)C1=C(C)NC(SCC(=O)c2ccc(Cl)c(Cl)c2)=C(C#N)C1c1ccco1 (stereo not given) do in these assays?
Cav32 inh: -2.9; DAT uptake mod: 0.45; Phagocyt inh: 0; Pyk2 oligo antag: -0.06; HIV Rev-RRE inh: 8

Results for COc1ccc(-c2nn(C)c3sc(C(=O)N4CCOCC4)cc23)cc1OC ?
Cav32 inh: 0.44; DAT uptake mod: -0.61; Phagocyt inh: -2; Pyk2 oligo antag: -0.42; Measles CPE: 33

How did Cc1ccc(NC(=O)CSc2nnnn2-c2ccc3c(c2)OCO3)cc1C do in these assays?
Cav32 inh: 0.18; DAT uptake mod: 1.2; Pyk2 oligo antag: 0.84; HIV Rev-RRE inh: 5; Measles CPE: 25

Results for Cc1ccc(OCC(=O)N2N=C(C(F)(F)F)CC2(O)C(C)(C)C)cc1C (stereo not given) ?
Cav32 inh: -7.3*; DAT uptake mod: 1.2; Pyk2 oligo antag: -1.1; HIV Rev-RRE inh: -4; Measles CPE: 38

How did O=C(CCCOc1ccccc1)NC1CCCc2ccccc21 (stereo not given) do in these assays?
Phagocyt inh: 1; Measles CPE: 8

What do the screens show for `CNc1oc(-c2ccccc2Cl)nc1P(=O)(c1ccccc1)c1ccccc1`?
Phagocyt inh: -5; Measles CPE: 2

Results for CCCN(C#N)c1nc(NCC)nc(NC(C)C)n1 ?
Cav32 inh: -0.23; DAT uptake mod: 0.16; Phagocyt inh: -2; Pyk2 oligo antag: 0.1; HIV Rev-RRE inh: -1; Measles CPE: 14

What do the screens show for `CN(C)S(=O)(=O)c1ccc(C(=O)NCc2cccs2)cc1`?
Cav32 inh: 0.85; DAT uptake mod: 0.43; Pyk2 oligo antag: 1.6; HIV Rev-RRE inh: 7; Measles CPE: 4

What do the screens show for `COc1ccccc1N1CCN(C(=O)C(Sc2ccccc2)c2ccccc2)CC1` (stereo not given)?
Cav32 inh: -4.6*; DAT uptake mod: 0.81; Phagocyt inh: 0; Pyk2 oligo antag: -0.78; HIV Rev-RRE inh: 2; Measles CPE: 17

How did CCOC(=O)c1[nH]c(C)c(C(=O)OCC(=O)N2CCc3ccccc32)c1C do in these assays?
Cav32 inh: 1.3; DAT uptake mod: -1.1; Phagocyt inh: -1; Pyk2 oligo antag: 0.13; HIV Rev-RRE inh: 4; Measles CPE: 4

How did CCOC(=O)c1cnn(-c2c(Cc3ccccc3)c(C)nc3c(-c4ccccc4)c(C)nn23)c1N do in these assays?
Cav32 inh: -0.35; DAT uptake mod: -0.24; Phagocyt inh: -1; Pyk2 oligo antag: -4*; HIV Rev-RRE inh: 2; Measles CPE: 5

How did CCOC(=O)C1=C(CC)Nc2ccccc2N=C1NC(=O)Cn1cnc2ccccc2c1=O do in these assays?
Cav32 inh: 1; DAT uptake mod: 0.14; Phagocyt inh: -1; Pyk2 oligo antag: -0.25; HIV Rev-RRE inh: 4; Measles CPE: 2

How did CCCc1cc(=O)[nH]c(-n2[nH]c3c(c2=O)CCCC3)n1 do in these assays?
Pyk2 oligo antag: -0.04; HIV Rev-RRE inh: 69*; Measles CPE: 4

How did O=C(NCc1ccccc1F)c1ccc(S(=O)(=O)Nc2cccc(C(F)(F)F)c2)cc1 do in these assays?
Phagocyt inh: -2; Measles CPE: 31*

What do the screens show for `O=C(O)CCCNc1cc(N2CCC3(CC2)OCCO3)c2noc3c2c1C(=O)c1ccccc1-3`?
HIV Rev-RRE inh: 122*[fluorescence artefact?]; Measles CPE: 12

How did COCCNC(=S)N/N=C(\C)c1ccc(-n2ccnc2)cc1 do in these assays?
Cav32 inh: 1; DAT uptake mod: 0.62; Phagocyt inh: -2; Pyk2 oligo antag: 0.1; HIV Rev-RRE inh: 7; Measles CPE: 5

How did Cc1ccccc1N(C(=O)Cn1nnc(-c2cccs2)n1)C(C(=O)NCCC(C)C)c1ccco1 (stereo not given) do in these assays?
Cav32 inh: -3.5*; DAT uptake mod: 0.34; Pyk2 oligo antag: -1.4; HIV Rev-RRE inh: 6; Measles CPE: 9

What do the screens show for `CN1C=CC2=C(C#N)C(N)C(C#N)(C#N)C(c3ccccc3)C2C1` (stereo not given)?
DAT uptake mod: -1; Phagocyt inh: -1; Pyk2 oligo antag: -3.7*; HIV Rev-RRE inh: 64*; Measles CPE: 3

What do the screens show for `CCOC(=O)c1c(NC(=O)CSc2nc3ccccc3c(=O)n2-c2ccc(F)cc2)sc(C(C)=O)c1C`?
Phagocyt inh: -1; Measles CPE: 33*

Results for COc1ccccc1NC(=O)C1=C(C)Nc2nc(-c3ccccc3)nn2C1c1ccccn1 (stereo not given) ?
Cav32 inh: -7.6*; DAT uptake mod: 3.1; Phagocyt inh: 0; Pyk2 oligo antag: -0.13; HIV Rev-RRE inh: 11; Measles CPE: 28

Results for Cc1ccccc1CSc1nnc(-c2cccs2)n1Cc1ccco1 ?
Cav32 inh: -6.5*; DAT uptake mod: 0.3; Pyk2 oligo antag: -1.9; HIV Rev-RRE inh: 10; Measles CPE: 8

Results for CC(C)CNC(=O)c1cccc(NC(=O)c2ccco2)c1 ?
Cav32 inh: 0.39; DAT uptake mod: 0.049; Phagocyt inh: 0; Pyk2 oligo antag: 0.34; HIV Rev-RRE inh: 10; Measles CPE: 22*

What do the screens show for `Cc1cc(C)cc(NC2=NC3(CCCCC3)N=C(N)N2)c1`?
Cav32 inh: -0.47; DAT uptake mod: 0.092; Phagocyt inh: 0; Pyk2 oligo antag: 1.3; HIV Rev-RRE inh: -18; Measles CPE: 17

Results for CCn1nc(C(=O)Nc2cccc3ccccc23)c(Cl)c1Cl ?
Cav32 inh: -5.7*; DAT uptake mod: 0.59; Phagocyt inh: -1; Pyk2 oligo antag: 0.19; HIV Rev-RRE inh: 5; Measles CPE: 21

How did COc1ccc(CN(C(=O)c2cnccn2)C(C(=O)Nc2ccc(F)cc2)c2ccccc2)cc1 (stereo not given) do in these assays?
Cav32 inh: -2.1; DAT uptake mod: -0.16; Pyk2 oligo antag: -1.8; HIV Rev-RRE inh: 10; Measles CPE: 3

What do the screens show for `COc1cccc(N2CCN(CC(=O)NCc3cccs3)CC2)c1`?
Cav32 inh: 0.71; DAT uptake mod: 0.03; Phagocyt inh: -1; Pyk2 oligo antag: 1.9; HIV Rev-RRE inh: 4; Measles CPE: 19
